# High-throughput results as filed in PubChem.
# Rtt109 Vps75 – inhibitors of C. albicans Rtt109/Vps75 HAT, primary screen, biochemical, ThioGlo CoA-SH fluorescence, plate reader; Histone acetyltransferase RTT109 (Candida albicans (strain SC5314 / ATCC MYA-2876)), …; purified Rtt109/Vps75, 4 h; inhibition, % at 34.9 µM; 330,000 compounds, 0.16% hits;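 active = inhibition of at least 50% in every replicate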
# Target sequence (Q5AAJ8 whole entry, looked up): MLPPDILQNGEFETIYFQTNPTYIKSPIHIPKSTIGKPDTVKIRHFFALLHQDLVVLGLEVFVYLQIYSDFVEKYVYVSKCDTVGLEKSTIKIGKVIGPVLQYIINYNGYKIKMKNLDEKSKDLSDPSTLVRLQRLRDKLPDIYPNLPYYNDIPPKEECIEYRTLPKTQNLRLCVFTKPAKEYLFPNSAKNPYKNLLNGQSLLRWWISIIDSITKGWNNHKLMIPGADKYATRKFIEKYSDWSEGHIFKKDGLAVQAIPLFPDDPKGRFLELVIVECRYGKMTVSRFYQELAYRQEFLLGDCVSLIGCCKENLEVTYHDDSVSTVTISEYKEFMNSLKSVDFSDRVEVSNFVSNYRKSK
# PGC1a acetyl inh – inhibitors of PGC1a acetylation signal, primary screen, cell-based, U2OS, AlphaScreen, inhibitor mode | AlphaScreen anti-acetyl-lysine; with virally co-expressed GCN5 acetyltransferase | inhibition, % at 15.6 µM | 350,000 compounds, 0.17% hits;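 active = every replicate shows inhibition of at least 40%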;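 also: 0% = neutral control wells and 100% = positive control wells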
# S100A4 MyoIIA – inhibitors of S100A4-myosin IIA peptide binding, primary screen, biochemical, fluorescence polarization, TAMRA-MyoIIA peptide; Protein S100-A4 (Homo sapiens), P26447; inhibition, % at 10.7 µM; 360,000 compounds, 0.14% hits;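 active = mean inhibition of at least 70% across replicates, with every replicate also reaching that level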
# Target sequence (P26447 whole entry, looked up): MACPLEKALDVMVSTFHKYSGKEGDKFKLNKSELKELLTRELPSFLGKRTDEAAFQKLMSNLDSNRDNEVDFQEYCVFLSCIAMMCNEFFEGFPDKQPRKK
#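 Material: human S100A4 monomer with TAMRA-labelled myosin IIA peptide; buffer or medium: HEPES pH 7.2 with CaCl2, KCl, NaCl, DTT, Triton; compound dosing: one concentration per compound; schedule: 5 min incubation before reading; benchmarks: neutral control DMSO, positive control TFP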
# Statin myotox sup – suppressors of statin myotoxicity in C2C12 myotubes, primary screen, cell-based, single point, plate reader; C2C12 myotubes + simvastatin, ATP luminescence, 48 h; scaled: DMSO 0, geranylgeraniol control 100; rescue of ATP level, % at 7.49 µM; 330,000 compounds, 0.78% hits;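 active = mean ATP rescue above about 67%, or every replicate alone reaching that limit, limit read from the data, passing the limit was not always enough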;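 also: myotubes were challenged with 10 µM simvastatin during compound exposure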
# ERAP1 HTS inh – human ERAP1 aminopeptidase inhibitors, primary screen, biochemical, single point, plate reader; AID 652197, 2013; Endoplasmic reticulum aminopeptidase 1 (Homo sapiens), Q9NZ08; 340,000 compounds, 0.15% hits; recombinant ERAP1, Leu-AMC fluorescence, 60 min; inhibition, % at 10.7 µM;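 active = mean replicate inhibition of at least 30%, or all replicates individually reaching that 30% level; inactive = mean below 30% and not every replicate reaching it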;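 also: 0% = neutral control wells and 100% = L-leucinethiol positive control wells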
# * = called active by the depositor; nt = no result shown. This is a sample that favours compounds with a hit; in the whole collection about 0.98% have one here.
SMILES,Rtt109 Vps75,PGC1a acetyl inh,S100A4 MyoIIA,Statin myotox sup,ERAP1 HTS inh
CCOC(=O)C1=C(C)N[C@@]2(O)c3ccccc3C(=O)[C@@]12O,1,3,8,130*,nt
Cc1ccc(-n2c(O)c(C=NCc3ccccn3)c3ccccc3c2=O)cc1C,62*,nt,2,nt,5
CCOc1ccc(CCNC(=O)C2CCCN(c3ncnc4c3nc3n4CCCCC3)C2)cc1 (stereo not drawn),-2,-27,-2,76*,3
Cc1ccc(CN(C(=O)c2ccccc2C)C2CCS(=O)(=O)C2)o1 (stereo not drawn),72*,2,-3,nt,-4
Cc1noc(C)c1NC(=O)Nc1cccc2c1O[C@H](CN(C)Cc1ccc(C(=O)O)cc1)[C@H](C)CN([C@@H](C)CO)C2=O,nt,5,-4,53,-10
C[C@@H]1CCCCO[C@@H](CN(C)S(=O)(=O)c2ccc(F)cc2)[C@H](C)CN([C@@H](C)CO)C(=O)c2cc(NC(=O)Nc3cccc4ccccc34)ccc2O1,nt,-19,-20,84*,-2
COc1cc(C(=O)NC2CCCc3c2cnn3-c2ccccc2F)cc(OC)c1OC (stereo not drawn),13,6,-2,-14,-3
C[C@H](CO)N1C[C@H](C)[C@@H](CN(C)Cc2ccc(Cl)c(Cl)c2)Oc2ccc(NS(=O)(=O)c3cn(C)cn3)cc2CC1=O,nt,-1,-11,166*,4
CCc1c(C)sc(NC(=O)c2ccco2)c1C(=O)N1CCOCC1,1,3,nt,-1,nt
CCOC(=O)c1cnn(-c2ccccc2)c1-n1cccc1,-16,-23,nt,107*,nt
C1CCCCCC2(CCCCC1)OCC(CN1CCOCC1)O2 (stereo not drawn),-1,nt,nt,nt,nt
CCC(=O)N(C)C[C@@H]1Oc2cc(C#CC(C)C)ccc2S(=O)(=O)N([C@@H](C)CO)C[C@@H]1C,nt,-9,-27,23,1
O=C(Cc1ccncc1)NCC[C@@H]1CC[C@@H](NC(=O)C2CCC2)[C@H](CO)O1,nt,5,23,-7,-2
CC(C)(C)OC(=O)N1CCNc2ccccc2C1,-2,3,nt,96*,nt
C[C@H](CO)N1C[C@H](C)[C@H](CN(C)C(=O)Nc2ccc(C(F)(F)F)cc2)Oc2ccc(NC(=O)NC3CCCCC3)cc2CC1=O,nt,-10,-32,3,-4
Cc1ccc(S(=O)(=O)NCC[C@H]2CC[C@@H](NC(=O)CC3CC3)[C@@H](CO)O2)cc1,nt,-1,-3,1,2
Cc1cc(CNC(=O)[C@H]2C[C@@H]2[C@H](NP(=O)(c2ccccc2)c2ccccc2)c2ccccc2)nn1C,nt,nt,7,nt,2
COc1ccc(-n2c(COc3cccc4ccccc34)nnc2SCC#N)cc1,5,-9,nt,-5,nt
CCOC(=O)c1nnn(CC(=O)Nc2ccccc2)c1C(=O)OCC,-3,11,-8,3,43*
N#C/C(=C/c1ccccc1OCc1ccc(F)cc1)c1ccc(C(=O)O)cc1,15,-2,0,-12,17
COc1ccc(S(=O)(=O)Nc2ccccc2C)cc1C(=O)N1CCOCC1,-3,102*,1,9,7
CC(C)C[C@H](NC(=O)[C@@H](O)[C@H](N)Cc1ccccc1)C(=O)O,nt,nt,-7,nt,nt
COc1cccc(CN2CCNC(=O)C2CC(=O)NCCN2CCCCC2=O)c1 (stereo not drawn),8,5,-1,86*,3
CCCC(=O)N(Cc1cc2ccccc2[nH]c1=O)c1ccccc1OC,4,2,-4,13,-3
CC(C)(C)Nc1nc(Cl)nc(Nc2ccccc2)n1,-2,17,9,-9,-2
SMILES,Rtt109 Vps75,PGC1a acetyl inh,S100A4 MyoIIA,Statin myotox sup,ERAP1 HTS inh
N#Cc1ccccc1NC(=O)CSC1=Nc2ccccc2C2CC=NN12 (stereo not drawn),nt,nt,1,6,-2
O=C1CSC(c2cn(-c3ccccc3)nc2-c2ccccc2)N1Cc1ccco1 (stereo not drawn),4,-13,nt,74*,nt
O=C(NCC1CCCO1)c1ccccc1 (stereo not drawn),-11,6,nt,28,nt
Cc1ccc(S(=O)(=O)Nc2ccc3c(c2)CC(=O)N([C@@H](C)CO)C[C@H](C)[C@@H](CN(C)Cc2ccc(C(F)(F)F)cc2)O3)cc1,nt,0,nt,40,nt
CCCCCCCCCCCCCCCCn1cc[n+](CC(C)=O)c1,112*,nt,nt,nt,nt
O=C(CCc1ccccc1)Nc1ccc(N2CCOCC2)c(Cl)c1,-2,2,nt,113*,nt
CCN(CC)Cc1c(O)ccc2cc(-c3nc4ccccc4n3C)c(=O)oc12,-3,6,2,-3,91*
O=C1c2ccccc2C(=O)N1CCC1=CCCCC1,nt,-7,nt,122*,nt
COc1ccc(-c2[nH]ncc2CN(C)C(C)c2ccon2)cc1F (stereo not drawn),9,80*,27,-19,-4
CCC(Sc1nc(C)cc(C)n1)C(=O)NC1=NN=C(c2ccc(C)cc2)CS1 (stereo not drawn),0,-1,-3,83*,4
Cc1cnc(C(=O)Nc2nccs2)cn1,1,5,nt,101*,nt
CN1CCN(S(=O)(=O)c2ccc(C3CCCCC3)cc2)CC1,-9,4,-5,-10,96*
C[C@@H]1CN([C@H](C)CO)C(=O)c2cc(NC(=O)CCCCCC(=O)Nc3ccccc3N)ccc2O[C@H]1CN(C)S(=O)(=O)c1ccc(F)cc1,nt,-4,3,nt,0
COc1ccc(-c2csc(C(C)(O)c3ccccc3)n2)cc1OC (stereo not drawn),nt,-3,-1,112*,8
O=C(O)CCC(=O)Nc1ccc(F)cc1,0,nt,nt,nt,nt
C[C@@H]1CN([C@@H](C)CO)C(=O)c2ccccc2-c2ccccc2CO[C@@H]1CN(C)S(=O)(=O)c1ccccc1,nt,1,-5,-11,-3
Cc1n[nH]c(C)c1S(=O)(=O)N1CCN(c2ccccn2)CC1,9,3,nt,78*,nt
C[C@@H]1CCCCO[C@H](CN(C)S(=O)(=O)c2ccc(F)cc2)[C@H](C)CN([C@@H](C)CO)C(=O)c2cc(NC(=O)Cc3ccccc3)ccc2O1,nt,-1,nt,152*,nt
COC(=O)c1cc(=O)n(CCc2ccccc2F)c(=Nc2ccc(F)c(Cl)c2)s1,-3,nt,-2,110*,3
CSc1ccc(CCNS(=O)(=O)c2csc(C(N)=O)c2)cc1,2,1,-3,91*,4
